Results from ChEMBL document CHEMBL1124174, “Substituted benzamides. 1. Potential nondopaminergic antagonists of chemotherapy-induced nausea and emesis” (J Med Chem, 1988).
Where “and” joins values, the source holds several entries; their conditions need not be identical. Identical values can stand only once.

Assays:
D(2) dopamine receptor = D(2) dopamine receptor (Rattus norvegicus, UniProt P61169); experiment: In vitro antagonistic activity against Dopamine receptor D2 was evaluated for the inhibition of [3H]spiperone binding
Summary of the method: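 Rat striatal membranes were prepared by differential centrifugation in 50 mM Tris pH 7.4 at 4 °C. Membrane protein (10 mg) was incubated 15 min at 37 °C with 0.1 nM [3H]spiperone and varying competitor concentrations. Buffer: 50 mM Tris HCl pH 7.5, 0.1% ascorbic acid, pargyline, 120 mM NaCl, 5 mM KCl, 2 mM CaCl2, 1 mM MgCl2. (+)-Butaclamol defined nonspecific binding. Bound ligand was collected by filtration and scintillation counted. IC50 by log-logit regression.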

Canis familiaris [1] = experiment: In vivo antagonism of cisplatin-induced emesis in dog measured as percentage protection for twice the dose of 0.3 mg/kg in 2 dogs; type: functional, Canis lupus familiaris
Summary of the method: (§1)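 Nonfasted mature male or female beagles were dosed sc twice, 30 min before and 120 min after cisplatin (3 mg/kg iv; 3 mg/mL in warm 0.9% saline, used immediately). Emesis was observed up to 5 h; events within 2 min counted as one episode. Results were given as mean emetic episodes and % protection versus a dynamic control (historical and concurrent saline means pooled). t test versus saline.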

[2] = biological target: D(2) dopamine receptor (Rattus norvegicus) (UniProt P61169); experiment: In vivo antagonism activity against D2 receptor was measured as stereotypy in rat when administered subcutaneously; type: functional, organism-based
Summary of the method: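 Male Long Evans rats (275 g) were dosed sc in dilute aqueous HCl (pH 4.5-5.5) 30 min before apomorphine (1 mg/kg sc).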

Mustela putorius furo [3] = experiment: In vivo antagonism of cisplatin-induced emesis in ferret measured as emetic episodes, twice the dose of 1 mg/kg and in 3 ferrets; type: functional
Summary of the method: (§2)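 Nonfasted castrated male Fitch ferrets (1–1.5 kg) had jugular catheters implanted ≥48 h earlier under anesthesia. Compounds or saline were given iv twice, 5 min before and 90 min after cisplatin (12 mg/kg iv; 12 mg/mL in warm 0.9% saline). Emesis was observed up to 4 h; events within 1 min counted as one episode. Results were given as mean emetic episodes and % protection versus a pooled historical/concurrent control. t test versus saline.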

[4] = biological target: D(2) dopamine receptor (Canis lupus familiaris) (UniProt Q9GJU1); experiment: In vivo antagonism activity against dopamine D2 receptor was measured as emesis in dog when administered subcutaneously; type: functional, organism-based
Mustela putorius furo [5] = experiment: In vivo antagonism of cisplatin-induced emesis in ferret measured as percentage protection for twice the dose of 1 mg/kg and in 3 ferrets; type: functional; summary of the method: as §2
Canis familiaris [6] = experiment: In vivo antagonism of cisplatin-induced emesis in dog measured as emetic episodes, twice the dose of 0.3 mg/kg in 2 dogs; type: functional, Canis lupus familiaris; summary of the method: as §1
[7] = biological target: D(2) dopamine receptor (Rattus norvegicus) (UniProt P61169); experiment: In vivo antagonistic activity against dopamine D2 receptor was measured as catalepsy in rat when administered subcutaneously; type: functional, organism-based
Summary of the method: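 Male Long Evans rats (275 g) received graded sc doses in dilute aqueous HCl (pH 4.5-5.5). They were observed 180 min for catalepsy, scored when the animal stayed stationary ≥15 s on a four-cork template.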

Mustela putorius furo [8] = experiment: In vivo antagonism of cisplatin-induced emesis in ferret measured as percentage protection for twice the dose of 3 mg/kg and in 3 ferrets; type: functional; summary of the method: as §2
Canis familiaris [9] = experiment: In vivo antagonism of cisplatin-induced emesis in dog measured as emetic episodes, twice the dose of 1 mg/kg in 2 dogs; type: functional, Canis lupus familiaris; summary of the method: as §1
Mustela putorius furo [10] = experiment: In vivo antagonism of cisplatin-induced emesis in ferret measured as emetic episodes, twice the dose of 3 mg/kg and in 3 ferrets; type: functional; summary of the method: as §2
Mustela putorius furo [11] = experiment: In vivo antagonism of cisplatin-induced emesis in ferret measured as percentage protection for twice the dose of 0.3 mg/kg and in 3 ferrets; type: functional; summary of the method: as §2
Canis familiaris [12] = experiment: In vivo antagonism of cisplatin-induced emesis in dog measured as emetic episodes, twice the dose of 6 mg/kg in 2 dogs; type: functional, Canis lupus familiaris; summary of the method: as §1
Canis familiaris [13] = experiment: In vivo antagonism of cisplatin-induced emesis in dog measured as percentage protection for twice the dose of 1 mg/kg in 2 dogs; type: functional, Canis lupus familiaris; summary of the method: as §1
Mustela putorius furo [14] = experiment: In vivo antagonism of cisplatin-induced emesis in ferret measured as emetic episodes, twice the dose of 0.3 mg/kg and in 3 ferrets; type: functional; summary of the method: as §2
Canis familiaris [15] = experiment: In vivo antagonism of cisplatin-induced emesis in dog measured as percentage protection for twice the dose of 6 mg/kg in 2 dogs; type: functional, Canis lupus familiaris; summary of the method: as §1

Chain of D(2) dopamine receptor (Canis lupus familiaris) (Q9GJU1 whole entry): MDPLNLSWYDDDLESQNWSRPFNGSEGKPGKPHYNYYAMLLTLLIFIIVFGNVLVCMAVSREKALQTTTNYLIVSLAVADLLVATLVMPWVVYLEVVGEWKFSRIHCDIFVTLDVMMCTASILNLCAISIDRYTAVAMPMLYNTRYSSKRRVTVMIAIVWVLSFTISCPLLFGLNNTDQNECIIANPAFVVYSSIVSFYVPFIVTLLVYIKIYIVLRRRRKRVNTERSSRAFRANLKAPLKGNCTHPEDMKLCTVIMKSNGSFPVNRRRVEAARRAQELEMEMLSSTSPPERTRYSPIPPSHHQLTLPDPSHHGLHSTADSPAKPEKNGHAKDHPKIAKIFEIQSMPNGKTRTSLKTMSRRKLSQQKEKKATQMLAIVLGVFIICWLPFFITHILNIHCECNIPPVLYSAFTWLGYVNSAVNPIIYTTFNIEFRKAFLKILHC
Chain of D(2) dopamine receptor (Rattus norvegicus) (P61169 whole entry): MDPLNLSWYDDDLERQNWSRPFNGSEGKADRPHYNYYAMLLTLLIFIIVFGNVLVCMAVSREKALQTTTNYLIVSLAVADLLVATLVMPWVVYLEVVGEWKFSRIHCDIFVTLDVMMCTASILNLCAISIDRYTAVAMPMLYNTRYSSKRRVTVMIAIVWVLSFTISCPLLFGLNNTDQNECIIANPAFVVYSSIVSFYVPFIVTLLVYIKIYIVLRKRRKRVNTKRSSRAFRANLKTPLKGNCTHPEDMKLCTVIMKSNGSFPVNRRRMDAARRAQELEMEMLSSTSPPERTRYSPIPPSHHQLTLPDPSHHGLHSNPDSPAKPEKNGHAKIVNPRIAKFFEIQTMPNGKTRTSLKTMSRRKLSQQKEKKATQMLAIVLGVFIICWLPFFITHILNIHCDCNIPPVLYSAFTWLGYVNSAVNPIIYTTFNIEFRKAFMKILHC
Chain of D(2) dopamine receptor (P61169 whole entry): as above

Structure (SMILES): CCN(CC)CCNC(=O)c1cc(Cl)c(N)cc1OCCC(C)O (stereo not drawn)
- IC50 (D(2) dopamine receptor): > 1000 nM
- Protection (Canis familiaris [1]): 32%
- ED50 [2]: > 40 mg/kg
- Emetic episodes (Mustela putorius furo [3]): 2
- ED50 [4]: > 3 mg/kg
- Protection (Mustela putorius furo [5]): 73%
- Emetic episodes (Canis familiaris [6]): 8
- ED50 [7]: > 40 mg/kg

Structure (SMILES): C=CCOc1cc(N)c(Cl)cc1C(=O)NCCN(CC)CC
- Protection (Mustela putorius furo [8]): 95%
- Emetic episodes (Canis familiaris [9]): 3.5
- Emetic episodes (Mustela putorius furo [10]): 0.3
- Protection (Mustela putorius furo [11]): 30%
- IC50 (D(2) dopamine receptor): > 1000 nM
- Emetic episodes (Canis familiaris [12]): 1
- ED50 [2]: > 40 mg/kg
- Emetic episodes (Mustela putorius furo [3]): 3
- ED50 [4]: > 1 mg/kg
- Protection (Canis familiaris [13]): 72%
- Emetic episodes (Mustela putorius furo [14]): 4.7
- Protection (Mustela putorius furo [5]): 56%
- ED50 [7]: > 40 mg/kg
- Protection (Canis familiaris [15]): 90%

Structure (SMILES): CCN(CC)CCNC(=O)c1cc(Cl)c(N)cc1OC1CCCC[C@@H]1OC (stereo partly drawn)
- Protection (Mustela putorius furo [8]): 91%
- Emetic episodes (Canis familiaris [9]): 10
- Emetic episodes (Mustela putorius furo [10]): 0.7
- Protection (Mustela putorius furo [11]): 42%
- IC50 (D(2) dopamine receptor): > 1000 nM
- ED50 [2]: > 40 mg/kg
- Emetic episodes (Mustela putorius furo [3]): 2.3
- ED50 [4]: > 3 mg/kg
- Protection (Canis familiaris [13]): 15%
- Emetic episodes (Mustela putorius furo [14]): 4.3
- Protection (Mustela putorius furo [5]): 69%
- ED50 [7]: > 40 mg/kg

Structure (SMILES): CCN(CC)CC/N=C(\NOC)c1cc(Cl)c(N)cc1OC
- Protection (Mustela putorius furo [8]): 0%
- Emetic episodes (Mustela putorius furo [10]): 8.3
- IC50 (D(2) dopamine receptor): > 1000 nM
- Emetic episodes (Canis familiaris [12]): 8.5
- ED50 [2]: > 40 mg/kg
- ED50 [4]: > 1 mg/kg
- ED50 [7]: > 40 mg/kg
- Protection (Canis familiaris [15]): 34%

Structure (SMILES): CCN(CC)CCNC(=O)c1cc(Cl)c(N)cc1OC[C@@H](C)O (stereo in doubt; 8f)
- Emetic episodes (Canis familiaris [9]; 1 mg/kg): 0
- Protection (Mustela putorius furo [11]): 0%
- IC50 (D(2) dopamine receptor): > 1000 nM
- Emetic episodes (Mustela putorius furo [3]; 1 mg/kg): 5.7
- Protection (Canis familiaris [13]; 1 mg/kg): 100%
- Emetic episodes (Mustela putorius furo [14]): 8
- Protection (Mustela putorius furo [5]; 1 mg/kg): 22%
- Emetic episodes (Canis familiaris [6]; 0.3 mg/kg): 2

Structure (SMILES): CCC(=O)C(C)Oc1cc(N)c(Cl)cc1C(=O)NCCN(CC)CC (stereo not drawn)
- IC50 (D(2) dopamine receptor): > 1000 nM
- Protection (Canis familiaris [1]): 84%
- ED50 [2]: > 40 mg/kg
- Emetic episodes (Mustela putorius furo [3]): 1.3
- ED50 [4]: > 3 mg/kg
- Protection (Mustela putorius furo [5]): 82%
- Emetic episodes (Canis familiaris [6]): 2
- ED50 [7]: > 40 mg/kg

Structure (SMILES): CCCOc1cc(N)c(Cl)cc1C(=O)NCCN(CC)CC
- Protection (Mustela putorius furo [8]): 70%
- Emetic episodes (Mustela putorius furo [10]): 2
- IC50 (D(2) dopamine receptor): > 1000 nM
- Emetic episodes (Canis familiaris [12]): 8
- ED50 [2]: > 40 mg/kg
- ED50 [4]: > 3 mg/kg
- ED50 [7]: > 40 mg/kg
- Protection (Canis familiaris [15]): 40%

Structure (SMILES): CCN(CC)CCNC(=O)c1cc(Cl)c(N)cc1OCc1ccccn1
- Protection (Mustela putorius furo [8]): 86%
- Emetic episodes (Mustela putorius furo [10]): 1
- IC50 (D(2) dopamine receptor): > 1000 nM
- ED50 [2]: > 40 mg/kg
- Emetic episodes (Mustela putorius furo [3]): 2.3
- ED50 [4]: > 3 mg/kg
- Protection (Mustela putorius furo [5]): 67%
- ED50 [7]: > 40 mg/kg

Structure (SMILES): CCN(CC)CCN1C(=O)c2cc(Cl)c(N)cc2OC(C)=C1C
- Protection (Mustela putorius furo [11]; 0.3 mg/kg): 95% and 67%
- IC50 (D(2) dopamine receptor): > 1000 nM
- Protection (Canis familiaris [1]): 37%
- ED50 [2]: > 40 mg/kg
- ED50 [4]: > 3 mg/kg
- Emetic episodes (Canis familiaris [6]): 7.5
- ED50 [7]: > 40 mg/kg

Structure (SMILES): CCN(CC)CCNC(=O)c1cc(Cl)c(N)cc1OC/C(C)=N/OC
- Protection (Mustela putorius furo [8]): 90%
- Emetic episodes (Mustela putorius furo [10]): 0.7
- IC50 (D(2) dopamine receptor): > 1000 nM
- Emetic episodes (Canis familiaris [12]): 3.5
- ED50 [2]: > 40 mg/kg
- ED50 [7]: > 40 mg/kg
- Protection (Canis familiaris [15]): 71%
